Results on four molecules are retold here after ChEMBL document CHEMBL2157922, “Synthesis and antifungal activity of diverse C-2 pyridinyl and pyridinylvinyl substituted quinolines” (2012).

What all share (assay type): functional
For test [1], the system named is Candida albicans. The experiment in a line: Antifungal activity against Candida albicans ATCC 10231 after 48 hrs by broth microdilution technique. The note with it: ATCC 10231, 48 h. The procedure, abridged:
(§1)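 Yeasts were tested by CLSI broth microdilution in RPMI-1640 buffered to pH 7.0 with MOPS, with compound from 250 down to 0.98 in DMSO stocks. Trays were held at 30 °C in a moist, dark chamber. MIC100, the lowest concentration giving total visual inhibition against the growth control, was read by eye at 48 h.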

The subject of test [2] is Saccharomyces cerevisiae. The experiment in a line: Antifungal activity against Saccharomyces cerevisiae ATCC 9763 after 48 hrs by broth microdilution technique. Conditions: ATCC 9763, 48 h. Summed up:
as §1
(In broth dilution the organism is exposed to a series of concentrations in liquid medium.)

For test [3], the system named is Cryptococcus neoformans. The experiment in a line: Antifungal activity against Cryptococcus neoformans ATCC 32264 after 48 hrs by broth microdilution technique. The note with it: ATCC 32264, 48 h. The procedure, abridged:
as §1

Test [4] relates to Aspergillus fumigatus. The experiment in a line: Antifungal activity against Aspergillus fumigatus ATCC 26934 after 48 hrs by broth microdilution technique. Conditions: ATCC 26934, 48 h. The procedure, abridged:
(§2)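 Moulds and dermatophytes were run by CLSI broth microdilution in MOPS-buffered RPMI-1640 at pH 7.0. Aspergillus was incubated at 30 °C and dermatophytes at 28–30 °C, in a moist, dark chamber. MIC100, the lowest concentration with no visible growth, was read visually at a time set by growth of the control fungus.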

Test [5] concerns Aspergillus flavus. The test can be described thus: Antifungal activity against Aspergillus flavus ATCC 9170 after 48 hrs by broth microdilution technique. Conditions: ATCC 9170, 48 h. Summed up: as §2
Test [6] deals with Aspergillus niger. The test can be described thus: Antifungal activity against Aspergillus niger ATCC 9029 after 48 hrs by broth microdilution technique. The note with it: ATCC 9029, 48 h. Summed up: as §2
For test [7], the system named is Nannizzia gypsea. The test can be described thus: Antifungal activity against Microsporum gypseum CCC 115 after 48 hrs by broth microdilution technique. Conditions: CCC 115, 48 h. Summed up: as §2
The test system of test [8] is Trichophyton rubrum. The test can be described thus: Antifungal activity against Trichophyton rubrum CCC 113 after 48 hrs by broth microdilution technique. The note with it: CCC 113, 48 h.
The test system of test [9] is Trichophyton mentagrophytes. The experiment in a line: Antifungal activity against Trichophyton mentagrophytes ATCC 9972 after 48 hrs by broth microdilution technique. The note with it: ATCC 9972, 48 h. The procedure, abridged:
as §2

In brackets after ≈: the same amount, converted by molar mass.

Regarding `C(=C\c1ccc2ccccc2n1)/c1cccnc1`, the minimal fungicidal concentration (MFC) (usually the lowest tested concentration that kills the fungus rather than only halting it) is greater than 250 µg/mL in test [1]; greater than 250 µg/mL in test [2]; 250 µg/mL (≈ 1080 µM) in test [3]; greater than 250 µg/mL in [4]; greater than 250 µg/mL in test [5]; greater than 250 µg/mL in test [6]. The MFC in test [7], in [8] and in test [9] was 250 µg/mL (≈ 1080 µM) throughout. Besides, the MIC (usually the least concentration at which growth counts as inhibited) in test [1] turned out to be 250 µg/mL (≈ 1080 µM); in test [2] it was 250 µg/mL (≈ 1080 µM); in [3], 125 µg/mL (≈ 538 µM); in [4], 125 µg/mL (≈ 538 µM); in test [5], 125 µg/mL (≈ 538 µM); in test [6] it was 125 µg/mL (≈ 538 µM). In addition, the MIC in [7], in test [8] and in [9] was 62 µg/mL (≈ 267 µM) in each case.

Regarding `Clc1ccc2nc(-c3cccnc3)ccc2c1`, the MIC in test [1] is greater than 250 µg/mL; in test [2], greater than 250 µg/mL; in [3], 62 µg/mL (≈ 258 µM); in test [4] it was greater than 250 µg/mL; in test [5], greater than 250 µg/mL; in test [6], greater than 250 µg/mL. Besides, the MIC in [7], in test [8] and in test [9] was 31 µg/mL (≈ 129 µM) in each case. Also, the MFC in test [3], in [7], in test [8] and in test [9] was 125 µg/mL (≈ 519 µM) in each case.

Take `Fc1ccc2nc(-c3cccnc3)ccc2c1`: the minimum inhibitory concentration (MIC) in test [1] is greater than 250 µg/mL; in [2] it was greater than 250 µg/mL; in test [3], 62 µg/mL (≈ 276 µM); in test [4], 125 µg/mL (≈ 557 µM); in test [5], 125 µg/mL (≈ 557 µM); in [6], 250 µg/mL (≈ 1110 µM). The minimum inhibitory concentration (MIC) in test [7], in test [8] and in test [9] was 62 µg/mL (≈ 276 µM) in each case. For the same molecule, the minimal fungicidal concentration (MFC) in [3] is 250 µg/mL (≈ 1110 µM); in [4], 250 µg/mL (≈ 1110 µM); in test [5], 250 µg/mL (≈ 1110 µM); in test [6] it was greater than 250 µg/mL; in [7], 62 µg/mL (≈ 276 µM); in test [8], 62 µg/mL (≈ 276 µM). Moreover, the MFC in [9] turned out to be 62 µg/mL (≈ 276 µM).

On to `Clc1ccc2nc(-c3ccncc3)ccc2c1`, for which the MIC in [1] was greater than 250 µg/mL; in test [2] it was greater than 250 µg/mL; in test [3] it was 125 µg/mL (≈ 519 µM); in [4], greater than 250 µg/mL; in test [5], greater than 250 µg/mL; in [6], greater than 250 µg/mL. Also, the MIC in test [7], in test [8] and in test [9] was 125 µg/mL (≈ 519 µM) throughout. The MFC in [3] is 250 µg/mL (≈ 1040 µM); in test [7], 125 µg/mL (≈ 519 µM); in test [8], 125 µg/mL (≈ 519 µM); in test [9], 125 µg/mL (≈ 519 µM).
